# C2C12 statin – suppression of simvastatin myotoxicity; rescue of ATP level, % at 7.49 µM; C2C12 myotubes + simvastatin, ATP luminescence, 48 h; scaled: DMSO 0, geranylgeraniol control 100; 330,000 compounds, 0.78% hits; AID 602340;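 active = mean ATP rescue above about 67%, or every replicate alone reaching that limit, limit read from the data, passing the limit was not always enough; inconclusive = no clear call, values can overlap the other calls; inactive = mean under the limit and some replicate under it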;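 note: myotubes were challenged with 10 µM simvastatin during compound exposure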
# S100A4 MyoIIA – blocks human S100A4 binding to myosin IIA peptide; P26447; 360,000 compounds, 0.14% hits; AID 652163; S100A4/TAMRA-MyoIIA peptide fluorescence polarization; inhibition, % at 10.7 µM;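 active = mean inhibition of at least 70% across replicates, with every replicate also reaching that level; inconclusive = mean inhibition reaches 70% but some replicates fall short; inactive = mean inhibition below 70%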
# Target sequence (P26447 whole entry, looked up): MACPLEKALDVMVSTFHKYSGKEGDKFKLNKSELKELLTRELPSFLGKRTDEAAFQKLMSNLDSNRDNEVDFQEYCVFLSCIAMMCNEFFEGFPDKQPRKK
#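 incubation = readout 5 min after mixing, signal stable up to 60 min | system = S100A4 monomer protein | buffer or medium = HEPES pH 7.2 with CaCl2, KCl, NaCl, DTT, Triton | benchmarks = neutral control DMSO, positive control TFP | also added = fluorescent myosin IIA peptide, 5 nM | compound dosing = one concentration per compound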
# CDK5 inh – blocks human CDK5/p35 kinase activity. Recombinant CDK5/p35, ADP-Glo luminescence, 60 min. inhibition, % at 10 µM. 330,000 compounds, 0.01% hits. AID 488839;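 active = highest replicate inhibition of at least 50% and at least 75% of replicates reaching 50%; inconclusive = only one of the two criteria met; inactive = both criteria failed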;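 note: plate controls were DMSO neutral control for no effect and GW8510 at 10 µM for full effect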
# dFosB act – enhances mouse delta FosB homodimer DNA binding. P13346. purified delta FosB, TAMRA-CDK5 oligo fluorescence polarization; percent of positive-control signal above neutral wells. activation, % at 25 µM. 340,000 compounds, 0.99% hits;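 active = mean activation above about 17%, with every replicate also reaching it, limit read from the data, passing the limit was not always enough; inconclusive = only one of the two conditions met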
# Target sequence (P13346 whole entry, looked up): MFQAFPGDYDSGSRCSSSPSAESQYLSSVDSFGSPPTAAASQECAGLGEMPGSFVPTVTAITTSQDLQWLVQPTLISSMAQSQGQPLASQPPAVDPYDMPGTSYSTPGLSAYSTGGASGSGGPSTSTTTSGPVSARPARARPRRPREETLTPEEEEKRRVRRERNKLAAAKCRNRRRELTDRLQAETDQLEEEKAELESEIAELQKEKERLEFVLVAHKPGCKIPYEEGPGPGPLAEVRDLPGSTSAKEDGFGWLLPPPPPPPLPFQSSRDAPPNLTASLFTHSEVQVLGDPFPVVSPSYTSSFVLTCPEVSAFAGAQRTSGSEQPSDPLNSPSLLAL
# CAL PDZ FP-1 – blocks peptide binding to the human CAL PDZ domain | Q9HD26 | purified CAL PDZ, TMR-peptide fluorescence polarization, 1 h | inhibition, % at 24.9 µM | 300,000 compounds, 0.92% hits | AID 602252;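 active = mean inhibition of at least 30% with at least half of replicates also reaching 30%; inconclusive = no clear call, values can overlap the other calls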;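 note: 0% = DMSO neutral control and 100% = excess unlabeled competitor peptide PRC23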
# CAL PDZ FP-2 – human CAL PDZ-peptide interaction inhibition; purified CAL PDZ, TMR-peptide fluorescence polarization, 1 h; Q9HD26; inhibition, % at 20 µM; AID 504414; 330,000 compounds, 0.02% hits;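 active = highest replicate inhibition of at least 40%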;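 note: plate controls were DMSO neutral control wells for no effect and unlabeled competitor peptide control wells for full effect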
#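 Read-out basis: mP drop reported as inhibition | Assay system: Tagged CAL PDZ protein CerCALP, purified | Benchmarks: Unlabelled peptide for full inhibition, DMSO wells as neutral | Schedule: 1 h incubation at room temperature before polarization reading | Buffer or medium: Sodium phosphate/NaCl buffer pH 7.4 with TCEP, IgG, Thesit | Doses: Single point, 20 µM | Measured by: Fluorescence polarization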
# The depositor's hits bear a star; ? = inconclusive; . = no result given. An excerpt weighted towards active compounds, which were near 2% of everything screened.
SMILES,C2C12 statin,S100A4 MyoIIA,CDK5 inh,dFosB act,CAL PDZ FP-1,CAL PDZ FP-2
Cc1ccc(OCC(=O)N2CCN(C(=O)c3cccs3)CC2)cc1,11.0,.,0.2,8.8,45.7*,.
O=C(Nc1ccc(N2CCOCC2)c(Cl)c1)c1ccc([N+](=O)[O-])o1,.,-1.4,-1.2,0.7,1.4,-2.1
Cc1ccc(N(C)S(=O)(=O)c2ccc(-c3ccc(=O)[nH]n3)s2)cc1C,-4.6,0.0,.,-2.6,-1.8,-2.0
Cc1cc(C)cc(NC(=O)/C(C#N)=C/c2cn(CC(=O)NCc3ccco3)c3ccccc23)c1,.,.,0.2,33.2*,-1.9,-3.4
Cc1nc(SCC(=O)N2CCN(C(=O)c3ccco3)CC2)c2c(C)c(C)sc2n1,.,.,0.6,-10.4,30.9*,.
Cc1nn(C)c(Cl)c1CN1CCC(CO)(CCOc2ccccc2)CC1,-3.3,-2.2,-0.7,1.0,-4.2,-0.1
Oc1ccc(/C=N/NC(=S)NC2CC3CCC2C3)cc1 (stereo unspecified),0.8,-2.5,-3.1,-9.6,-2.4,1.0
CC(Sc1nnc(-c2ccccc2F)n1C1CC1)C(=O)NC(N)=O (stereo unspecified),.,-1.9,-2.7,3.1,-5.1,-3.0
O=C(CNC1CCCCC1)Nc1ccc([N+](=O)[O-])cc1C(=O)Nc1ccccc1F,0.7,-10.9,2.0,-3.9,62.6*,-1.7
COc1ccc2oc(C(=O)OCC(=O)NCCc3ccccc3)c(C)c2c1,13.3,1.5,0.6,5.6,2.2,-1.5
CC1(C)CCC(=O)N2CC[C@H]3c4cc5ccccc5nc4C[C@@H]1[C@H]32,99.1*,4.6,-1.3,-1.6,-3.2,-0.6
O=C(Cc1cn2ccsc2n1)Nc1ccccc1Oc1ccccc1,101.2*,.,-0.2,-7.3,1.7,-0.2
COc1ccc(/C=N/NC(=O)CCn2c3ccccc3c3ccccc32)cc1O,-226.0,.,-5.9,-12.4,-2.7,-2.5
O=C(COC(=O)c1ccc(Br)o1)NCc1ccc(F)cc1,2.4,-0.1,-1.0,3.1,-5.2,-1.0
Cc1ccc(C)c(OCC(=O)Nc2ccc3c(c2)OCO3)c1,.,-28.3,-1.9,-19.4,-2.7,-1.0
O=S(=O)(c1ccccc1)c1nc(-c2ccco2)oc1N1CCCCCC1,105.1*,.,-1.1,-10.6,-1.1,-1.6
COc1cc2cccc(OC)c(=O)c2c(O)c1OC,-2.5,-7.4,-0.8,9.6,-3.0,-2.1
CCOC(=O)c1sc(C)nc1C1CCN(C(=O)OCC)CC1,-0.5,.,-0.7,-1.2,-0.4,-2.4
CCN1/C(=C/c2cccc[n+]2C)Sc2ccc(OC)cc21,-101.6,-9.6,-0.1,-10.9,-1.4,1.1
COc1ccc(NC(=O)Nc2ccc3c(c2)CC(=O)N([C@@H](C)CO)C[C@@H](C)[C@H](CN(C)C(=O)Nc2cccc4ccccc24)O3)cc1,78.5*,.,.,.,.,.
CO[C@@H]1CN(C)C(=O)c2ccc(NS(=O)(=O)CC(F)(F)F)cc2OC[C@H](C)NC[C@@H]1C,2.8,3.0,.,.,.,.
COc1cccc(S(=O)(=O)N(C)C[C@H]2OCc3ccccc3-c3c(n(C)c4ccccc34)C(=O)N([C@H](C)CO)C[C@H]2C)c1,79.8*,1.4,.,.,.,.
COc1ccc(NC(=O)Nc2cccc3c2O[C@@H](CN(C)C(=O)Nc2cccc4ccccc24)[C@H](C)CN([C@H](C)CO)C3=O)cc1,97.5*,.,.,.,.,.
CCN1CCN(c2ccc(S(=O)(=O)N3CCCCC3)cc2NC(=O)c2cccc(F)c2)CC1,-4.0,-1.1,0.7,-3.1,-0.3,-2.7
COc1cccc(-c2cc(C(=O)Nc3cnn(Cc4ccc(F)cc4)c3)no2)c1,-26.4,.,-3.4,1.8,.,-0.4
SMILES,C2C12 statin,S100A4 MyoIIA,CDK5 inh,dFosB act,CAL PDZ FP-1,CAL PDZ FP-2
COc1ccc(-c2nnc(SCC(=O)Nc3ccccc3OC)o2)cc1,-11.0,0.1,0.3,0.1,.,-2.6
CCOC(=O)Cc1nnc(NCc2ccccc2)c2ccccc12,22.7,-3.7,-0.4,-4.9,-2.9,.
COCCNC(=O)C(=O)NCCN1CCOCC1,3.9,.,-0.6,10.9,-3.8,-1.1
CCOC(=O)CNc1c(-c2ccccc2)nc2ccc(Cl)cn12,98.5*,.,-1.3,2.2,-0.9,-0.8
O=C(NCc1cccnc1)c1ccc(NC(=O)c2ccco2)cc1,.,.,.,-9.7,135.1*,-0.7
CC(C)(C)n1ncc2c(=O)n(Cc3ccc(Cl)c(Cl)c3)cnc21,.,2.9,-0.8,7.7,81.5*,4.1
Cc1ccccc1-c1cnc2c(c1)C(=O)N([C@H](C)CO)C[C@H](C)[C@@H](CN(C)C(=O)c1cccnc1)O2,-0.8,-0.5,.,.,.,.
CC(OC(=O)CCc1ccccc1)C(=O)Nc1ncc(Cl)cc1Cl (stereo unspecified),.,-1.0,-1.9,4.5,-3.0,-1.9
O=C(Nc1ccc(N2CCCC2)cc1)c1cccc(F)c1,-5.4,.,0.3,19.0*,6.3,-0.5
O=C(CCC(=O)N1CCOCC1)c1ccc(F)cc1,.,-5.2,-0.8,-1.0,32.9*,-5.6
O=C(NC1CC(=O)N(c2ccc(F)cc2)C1)C(=O)c1c[nH]c2ccccc12 (stereo unspecified),15.4,2.4,0.9,-5.1,-2.4,-1.7
C[C@@H]1CCCCO[C@H](CN(C)C(=O)Nc2cccc3ccccc23)[C@H](C)CN([C@@H](C)CO)C(=O)c2cc(NS(=O)(=O)c3ccc(Cl)cc3)ccc2O1,192.0*,5.2,.,.,.,.
COc1ccc(CCNC(=O)c2cc(S(=O)(=O)N3CCc4ccccc43)ccc2F)cc1OC,-4.2,1.0,.,.,.,.
O=C(O)c1ccccc1SCC(=O)N1CCOCC1,.,0.3,0.1,4.3,0.5,0.0
CCOc1ccc(C2c3c(oc4cc(C)c(C)cc4c3=O)C(=O)N2CCCN(C)C)cc1OC (stereo unspecified),-6.2,-1.2,-1.4,28.7*,-2.1,-0.9
COc1cc(-c2ccccc2)nc2ccccc12,95.3*,.,-0.2,-15.9,.,0.1
CCOC(=O)c1c(/N=C/C2C(=O)CC(C)(C)CC2=O)sc2c1CCCC2,-12.9,3.3,0.5,2.0,79.2*,-0.6
O=C(Nc1nc2cc3c(cc2s1)OCCO3)c1cccc(N2C(=O)CCC2=O)c1,-13.8,-0.1,0.7,-4.8,.,-3.2
O=C(COC(=O)c1ccc(Br)o1)NCc1ccc(Cl)cc1,3.5,11.7,-0.4,3.7,30.6*,0.0
Cc1cccc(NC(=O)C2CCCN(S(=O)(=O)c3cccc4nsnc34)C2)n1 (stereo unspecified),108.5*,.,-2.2,-10.8,-0.1,-3.1
O=C(COc1ccc(Cl)cc1)Nc1nnc(-c2ccco2)o1,.,6.4,0.4,-2.6,45.6*,-1.4
CCC(C(=O)Nc1ccccc1)c1ccccc1 (stereo unspecified),.,.,0.3,-5.5,-1.2,-0.5
Cc1ccc(OCc2n[nH]c(=S)n2C2CCCCC2)cc1,56.9,-2.5,0.9,-33.3,-3.1,-2.1

# High-throughput results from PubChem BioAssay.
